We go through three molecules from ChEMBL document CHEMBL2010709, “Pinophilins A and B, inhibitors of mammalian A-, B-, and Y-family DNA polymerases and human cancer cell proliferation” (J Nat Prod, 2012).

The IC50 is the concentration that gives 50% inhibition. In general, GI50 refers to the concentration at which growth is held to half of that of the control. Read a low GI50 as greater sensitivity of the cells.

Activity calls are given as the source filed them. The rule behind the calls is not given here.

The target of series [1] is DNA nucleotidylexotransferase (Bos taurus, UniProt P06526). Put plainly: Inhibition of calf TdT assessed as inhibition of incorporation of dTTP into oligo(dT)18(3'OH) after 60 mins. In outline: (§1)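 Enzyme (0.05 units) was preincubated with compound in DMSO at 0 °C for 10 min in Tris-HCl pH 7.5/DTT/glycerol/EDTA buffer, then reacted at 37 °C for 60 min. Substrates were poly(rA)/oligo(dT)18 (A/T = 2/1) plus dTTP for HIV-1 RT, and oligo(dT)18 (3′-OH) primer plus dTTP for calf thymus TdT. Activity was relative to uninhibited control; mean ± SE of three experiments.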

The subject of the next series is Thermus aquaticus. Description: Inhibition of Thermus aquaticus DNA polymerase assessed as inhibition of incorporation of dTTP into activated DNA primer after 60 mins.
The test system of a further series is NUGC-3. Description: Growth inhibition of human NUGC3 cells after 24 hrs by WST-1 assay. Type of series: functional. The conditions noted are these: NUGC-3, 24 h. The method, boiled down: (§2)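 Cancer cells were grown in McCoy's 5A with 10% FBS and penicillin/streptomycin, 37 °C, 5% CO2. Cells were seeded at 1 × 10^4 per well, cultured 12 h, then given compound (10 mM DMSO stock diluted in medium, 0.5% DMSO) for 24 h. WST-1 was added for 4 h and absorbance read at 450/630 nm. GI50 given as mean ± SE, five independent experiments.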

Series [2] in a line: Inhibition of human His6-tagged DNA polymerase gamma expressed using baculovirus assessed as inhibition of incorporation of dTTP into poly(dA)/oligo(dT)18 after 60 mins. The method, boiled down:
(§3)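 Compound in DMSO was sonicated for 30 s, then held with enzyme (0.05 units final) at 0 °C for 10 min in 50 mM Tris-HCl pH 7.5, 1 mM DTT, 50% glycerol, 0.1 mM EDTA. The mixture was added to the standard reaction mix with poly(dA)/oligo(dT)18 (A/T = 2/1) and dTTP, 37 °C, 60 min. Activity was relative to no-inhibitor control; mean ± SE, three independent experiments.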

Another series has as its system BALL-1. Description: Cell cycle arrest in human BALL-1 cells assessed as accumulation at S-phase at GI50 by tritiated thymidine incorporation assay. Type of series: functional, cell-based.
The target in the next series is DNA polymerase beta (Rattus norvegicus, UniProt P06766). Description: Inhibition of rat DNA polymerase beta expressed in Escherichia coli JMpbeta5 assessed as inhibition of incorporation of dTTP into poly(dA)/oligo(dT)18 after 60 mins. In outline:
as §3

Series [3] concerns the target T1, DNA polymerase delta catalytic subunit (Homo sapiens, UniProt P28340).
T1 sequence (P28340 whole entry): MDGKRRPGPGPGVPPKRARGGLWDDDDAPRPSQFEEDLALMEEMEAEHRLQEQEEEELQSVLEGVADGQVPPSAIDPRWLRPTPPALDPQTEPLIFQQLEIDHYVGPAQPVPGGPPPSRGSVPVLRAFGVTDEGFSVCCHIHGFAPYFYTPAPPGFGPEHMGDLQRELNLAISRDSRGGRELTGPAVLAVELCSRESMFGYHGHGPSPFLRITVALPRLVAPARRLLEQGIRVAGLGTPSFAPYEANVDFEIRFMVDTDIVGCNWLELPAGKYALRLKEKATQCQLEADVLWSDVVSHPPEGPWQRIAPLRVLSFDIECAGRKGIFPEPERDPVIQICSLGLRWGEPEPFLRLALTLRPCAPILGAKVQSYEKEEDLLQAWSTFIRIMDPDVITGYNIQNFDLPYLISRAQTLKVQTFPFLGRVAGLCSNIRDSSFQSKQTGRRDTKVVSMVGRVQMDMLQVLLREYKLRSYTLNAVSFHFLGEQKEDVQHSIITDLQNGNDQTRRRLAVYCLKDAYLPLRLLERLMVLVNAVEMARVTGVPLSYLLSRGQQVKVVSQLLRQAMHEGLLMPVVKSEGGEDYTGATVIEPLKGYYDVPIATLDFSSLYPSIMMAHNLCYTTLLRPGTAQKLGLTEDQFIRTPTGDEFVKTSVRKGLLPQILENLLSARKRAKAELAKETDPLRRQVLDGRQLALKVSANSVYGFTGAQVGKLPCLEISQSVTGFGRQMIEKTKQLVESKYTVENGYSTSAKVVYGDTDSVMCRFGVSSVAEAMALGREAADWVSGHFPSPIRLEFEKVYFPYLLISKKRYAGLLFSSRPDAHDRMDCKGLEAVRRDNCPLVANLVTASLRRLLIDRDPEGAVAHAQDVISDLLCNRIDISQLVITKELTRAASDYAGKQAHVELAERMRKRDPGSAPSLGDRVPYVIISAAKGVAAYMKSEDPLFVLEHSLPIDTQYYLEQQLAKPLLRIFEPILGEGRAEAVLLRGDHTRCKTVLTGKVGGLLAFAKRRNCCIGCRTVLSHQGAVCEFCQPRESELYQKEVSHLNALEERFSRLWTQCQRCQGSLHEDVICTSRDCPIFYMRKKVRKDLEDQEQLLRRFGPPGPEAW
Put plainly: Inhibition of human DNA polymerase delta assessed as inhibition of incorporation of dTTP into poly(dA)/oligo(dT)18 after 60 mins. In outline:
as §3

Series [4] relates to Brassica oleracea var. botrytis. Put plainly: Inhibition of cauliflower DNA polymerase alpha assessed as inhibition of incorporation of dTTP into activated DNA primer after 60 mins.
The nature of series [5]: Inhibition of T7 RNA polymerase assessed as inhibition of incorporation of [3H]UTP after 30 mins by liquid scintillation counting. Also noted: species or system Escherichia phage T7.
Series [6] in a line: Inhibition of calf DNA polymerase alpha assessed as inhibition of incorporation of dTTP into poly(dA)/oligo(dT)18 after 60 mins. Further details: species or system Bos taurus. The method, boiled down:
as §3

Series [7] concerns the target Human immunodeficiency virus type 1 reverse transcriptase (Human immunodeficiency virus 1, UniProt Q72547). Description: Inhibition of HIV-1 reverse transcriptase assessed as inhibition of incorporation of dTTP into poly(rA)/oligo(dT)18 after 60 mins. In outline: as §1
Series [8] is described as follows: Growth inhibition of HUVEC cells after 72 hrs by WST-1 assay. Type of series: cell-based. The conditions noted are these: human. The method, boiled down: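 Normal cells (HDF, HUVEC) were grown in Eagle's MEM with 4.5 g/L glucose, 10% FCS, 5 mM L-glutamine and penicillin/streptomycin, 37 °C, 5% CO2. Cells were seeded at 1 × 10^4 per well, cultured 12 h, then exposed to compound (0.5% DMSO final) for 72 h. Viability was read by WST-1 at 450/630 nm. GI50 given as mean ± SE of five experiments.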
(In general: Tetrazolium dyes change colour on reduction, which living cells bring about.)

In a further series the test system is HCT-116. Description: Growth inhibition of against human HCT116 cells after 24 hrs by WST-1 assay. Format: functional. The settings on record: HCT-116, 24 h. The method, boiled down: as §2
The test system of another series is HeLa. Description: Growth inhibition of human HeLa cells after 24 hrs by WST-1 assay. Format: functional. The method, boiled down:
as §2

The nature of series [9]: Inhibition of Thermus aquaticus DNA polymerase assessed as inhibition of incorporation of dTTP into poly(dA)/oligo(dT)18 after 60 mins at 74 degC. The method, boiled down:
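Taq pol (0.05 units) was preincubated with compound (DMSO, sonicated) at 0 °C for 10 min, then reacted with poly(dA)/oligo(dT)18 (A/T = 2/1) and dTTP at 74 °C for 60 min. Activity was expressed relative to no-inhibitor control; mean ± SE, three independent experiments.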

Sequence of DNA nucleotidylexotransferase (P06526 whole entry): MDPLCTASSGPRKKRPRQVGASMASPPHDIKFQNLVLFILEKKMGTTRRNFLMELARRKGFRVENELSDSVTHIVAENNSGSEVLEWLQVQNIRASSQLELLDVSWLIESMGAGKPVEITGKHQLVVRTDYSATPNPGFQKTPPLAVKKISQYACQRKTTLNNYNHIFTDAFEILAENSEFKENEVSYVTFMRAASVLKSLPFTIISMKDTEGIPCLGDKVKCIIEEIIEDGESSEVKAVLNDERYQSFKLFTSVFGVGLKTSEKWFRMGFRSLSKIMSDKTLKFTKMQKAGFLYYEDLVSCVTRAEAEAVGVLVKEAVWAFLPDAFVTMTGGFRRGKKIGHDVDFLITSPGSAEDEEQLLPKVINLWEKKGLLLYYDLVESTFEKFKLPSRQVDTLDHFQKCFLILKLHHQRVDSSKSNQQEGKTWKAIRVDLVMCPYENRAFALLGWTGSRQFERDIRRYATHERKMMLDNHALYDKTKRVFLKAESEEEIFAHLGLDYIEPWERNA

Take `C/C=C/C1=CC2=CC(=O)[C@@](C)(O)[C@@H](OC(=O)c3c(C)cc(O)cc3O)[C@@H]2CO1`: the IC50 is > 200 µM in series [1]; 67.3 µM in [2]; > 200 µM at DNA polymerase beta; 68 µM in series [3]; > 200 µM in series [5]; 63.2 µM in [6]. The IC50 in series [7] and in [9] was > 200 µM in each case. The inhibition entry (in the series on Thermus aquaticus; in [4]) was “inactive” throughout. Also, the GI50 in the series with NUGC-3 was 66.4 µM; in the series on HCT-116 it was 64.6 µM; in the series with HeLa, 68.8 µM. In the series with BALL-1, the result was Active. Also, the GI50 at 72 h in series [8] is > 200 µM.
For `C/C=C/C1=CC2=CC(=O)[C@@](C)(OC(=O)c3c(C)cc(O)cc3O)[C@@H](O)[C@@H]2CO1` [PINOPHILIN A], the IC50 in [1] is > 200 µM; in [2], 55.6 µM; on DNA polymerase beta it was > 200 µM; in series [3] it was 54.5 µM; in [5] it was > 200 µM; in series [6], 49.1 µM. Further, the IC50 in series [7] and in [9] was > 200 µM each time. Further, the inhibition result (in the series on Thermus aquaticus; in series [4]) was “inactive” each time. The results for the GI50 with NUGC-3, in the series on HCT-116 and with HeLa were 54.7 µM, 51.3 µM and 55.6 µM, respectively. The result in the series with BALL-1 was Active. In addition, in series [8], the GI50 at 72 h is > 200 µM.
Take `Cc1cc(O)cc(O)c1C(=O)O[C@H]1[C@@H]2COC(/C=C/CO)=CC2=CC(=O)[C@@]1(C)O` [PINOPHILIN B]: the IC50 in series [1] is > 200 µM; in series [2], 93.7 µM; at DNA polymerase beta it was > 200 µM; in series [3], 96.4 µM; in [5], > 200 µM; in series [6], 89.5 µM. Moreover, the IC50 in series [7] and in [9] was > 200 µM each time. For the same molecule, the inhibition result (in the series with Thermus aquaticus; in series [4]) was “inactive” throughout. The GI50 in the series with NUGC-3 was determined as 96.8 µM; with HCT-116, 92.5 µM; in the series on HeLa, 99 µM. Moreover, the result in the series on BALL-1 was Active. Besides, in series [8], the GI50 at 72 h is > 200 µM.
